Activity calls are given as the source filed them. The calls are words filed in the database; no cut-off is given here.
Target: T1, Aspartate aminotransferase, cytoplasmic (Homo sapiens, UniProt P17174)
Test: Inhibition of GOT1 (unknown origin) using aspartate and alpha-ketoglutarate as substrate after 20 mins by MDH1 enzyme-coupled fluorescence assay
Conditions: not given
Outline: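 Oxaloacetate from GOT1 (~1 nM) is reduced by MDH1 (0.3 µg/mL final) using NADH (250 µM final). Loss of NADH fluorescence is read at 340/445 nm. Substrates aspartate 4 mM and alpha-ketoglutarate 0.5 mM. Buffer: 100 mM HEPES, 100 mM KCl. Incubated 20 min at 37 °C. Mean of n = 3.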

T1 sequence (P17174 whole entry): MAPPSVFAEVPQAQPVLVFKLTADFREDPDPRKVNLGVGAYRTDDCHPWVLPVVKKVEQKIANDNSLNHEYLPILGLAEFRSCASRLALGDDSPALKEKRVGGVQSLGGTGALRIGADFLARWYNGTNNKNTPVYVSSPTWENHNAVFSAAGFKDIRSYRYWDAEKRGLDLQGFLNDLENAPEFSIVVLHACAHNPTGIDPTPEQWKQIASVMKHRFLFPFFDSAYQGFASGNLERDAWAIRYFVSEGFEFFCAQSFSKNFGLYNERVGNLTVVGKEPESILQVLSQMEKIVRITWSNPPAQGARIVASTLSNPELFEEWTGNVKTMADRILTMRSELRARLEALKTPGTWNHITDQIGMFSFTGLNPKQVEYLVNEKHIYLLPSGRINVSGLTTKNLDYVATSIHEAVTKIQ

| Structure (SMILES) | IC50 |
| --- | --- |
| O=C(Nc1ccccc1)N1CCN(c2cccc3ncccc23)CC1 | > 100 µM |
| Cc1cccc(C)c1NC(=O)N1CCN(c2cccc3[nH]ccc23)CC1 | > 100 µM |
| Cc1cc(C)cc(NC(=O)N2CCN(c3cccc4[nH]ccc34)CC2)c1 | 64 µM |
| COc1cc(NC(=O)N2CCN(c3cccc4[nH]ccc34)CC2)cc(OC)c1 | > 100 µM |
| COc1cccc(OC)c1NC(=O)N1CCN(c2cccc3[nH]ccc23)CC1 | > 100 µM |
| COc1ccc(N2CCN(C(=O)Nc3ccccc3)CC2)cc1 | > 100 µM |
| O=C(OCc1ccccc1)N1CCN(c2cccc3[nH]ccc23)CC1 | > 100 µM |
| COc1cccc(N2CCN(C(=O)Nc3ccccc3)CC2)c1 | > 100 µM |
| COc1ccc(NC(=O)N2CCN(c3cccc4[nH]ccc34)CC2)c(OC)c1 | > 100 µM |
| CCN1CCN(C(=O)Nc2ccccc2)CC1 | > 100 µM |
| O=C(Nc1ccc(OC(F)(F)F)cc1)N1CCN(c2cccc3[nH]ccc23)CC1 | 36 µM |
| CC(C)N1CCN(C(=O)Nc2ccccc2)CC1 | > 100 µM |
| N#Cc1ccc(NC(=O)N2CCN(c3cccc4[nH]ccc34)CC2)cc1 | 21 µM |
| O=C(Nc1ccnnc1)N1CCN(c2cccc3[nH]ccc23)CC1 | > 100 µM |
| O=C(Nc1ccc(C(F)(F)F)cc1)N1CCN(c2ccncc2)CC1 | > 100 µM |
| O=C(Nc1cncnc1)N1CCN(c2cccc3[nH]ccc23)CC1 | > 100 µM |
| O=C(Nc1ccncn1)N1CCN(c2cccc3[nH]ccc23)CC1 | > 100 µM |
| COc1ccccc1N1CCN(C(=O)Nc2ccccc2)CC1 | > 100 µM |
| O=C(Nc1ccccc1)N1CCN(c2ccncc2)CC1 | > 100 µM |

| Structure (SMILES) | IC50 |
| --- | --- |
| CC(C)CNC(=O)N1CCN(c2cccc3[nH]ccc23)CC1 | > 100 µM |
| COc1ccc(OC)c(NC(=O)N2CCN(c3cccc4[nH]ccc34)CC2)c1 | > 100 µM |
| CN1CCN(C(=O)Nc2ccccc2)CC1 | > 100 µM |
| O=C(Nc1ccccc1)N1CCN(c2cccc3cnccc23)CC1 | > 100 µM |
| O=C(Nc1ccccc1)N1CCN(c2ccccc2)CC1 | > 100 µM |
| CNC(=O)N1CCN(c2cccc3[nH]ccc23)CC1 | > 100 µM |
| O=C(c1ccccc1)N1CCN(c2cccc3[nH]ccc23)CC1 | > 100 µM |
| CC(=O)c1ccc(NC(=O)N2CCN(c3cccc4[nH]ccc34)CC2)cc1 | 16 µM |
| CS(=O)(=O)N1CCN(C(=O)Nc2ccccc2)CC1 | > 100 µM |
| O=C(Nc1ccccc1)N1CCN(Cc2cncs2)CC1 | > 100 µM |
| O=C(Nc1cccc2cccnc12)N1CCN(c2cccc3[nH]ccc23)CC1 | > 100 µM |
| CC(=O)N1CCN(C(=O)Nc2ccccc2)CC1 | > 100 µM |
| O=C(Nc1ccc(C(F)(F)F)cc1)N1CCN(c2cccc3[nH]ccc23)CC1 | 16 µM |
| O=C(Nc1cccc(C(F)(F)F)c1)N1CCN(c2ccncc2)CC1 | > 100 µM |
| COc1ccc(NC(=O)N2CCN(c3cccc4[nH]ccc34)CC2)cc1 | 25 µM |
| COc1c(C)cccc1NC(=O)N1CCN(c2cccc3[nH]ccc23)CC1 | > 100 µM |
| CC(C)NC(=O)N1CCN(c2cccc3[nH]ccc23)CC1 | > 100 µM |
| O=C(Nc1ccc(Cl)cc1)N1CCN(c2ccncc2)CC1 | > 100 µM |
| O=C(c1ccccc1)c1ccc(NC(=O)N2CCN(c3cccc4[nH]ccc34)CC2)cc1 | 43 µM |

The next lines start with the values.

| IC50 | Structure (SMILES) |
| --- | --- |
| > 100 µM | N#Cc1ccccc1NC(=O)N1CCN(c2cccc3[nH]ccc23)CC1 |
| 32 µM | O=C(NCCc1c[nH]c2ccccc12)Nc1ccc(Cl)cc1Cl |
| > 100 µM | CNC(=O)c1cccc(NC(=O)N2CCN(c3cccc4[nH]ccc34)CC2)c1 |
| 39 µM | O=C(Nc1cccc(Oc2ccccc2)c1)N1CCN(c2cccc3[nH]ccc23)CC1 |
| > 100 µM | O=C(NCCc1c[nH]c2ccccc12)Nc1ccccc1 |
| > 100 µM | O=C(Nc1ccncc1)N1CCN(c2cccc3[nH]ccc23)CC1 |
| > 100 µM | O=C(Nc1ccccc1Cl)N1CCN(c2cccc3[nH]ccc23)CC1 |
| 22 µM | O=C(Nc1cc(Cl)cc(Cl)c1)N1CCN(c2cccc3[nH]ccc23)CC1 |
| > 100 µM | Cc1cccc(NC(=O)N2CCN(c3cccc4[nH]ccc34)CC2)c1C |
| > 100 µM | O=C(NCc1ccc(Cl)cc1)N1CCN(c2cccc3[nH]ccc23)CC1 |
| 36 µM | O=C(NCCc1c[nH]c2ccccc12)Nc1ccc(Cl)c(Cl)c1 |
| > 100 µM | O=C(CCc1ccccc1)N1CCN(c2cccc3[nH]ccc23)CC1 |
| 39 µM | O=C(NCCc1c[nH]c2ccccc12)Nc1ccc(C(F)(F)F)cc1 |
| 67 µM | O=C(NCCc1c[nH]c2ccccc12)Nc1ccc(Br)cc1 |
| 56 µM | O=C(Nc1ccc(Cl)cc1Cl)N1CCN(c2cccc3[nH]ccc23)CC1 |
| 16 µM | O=C(Nc1ccc(Br)cc1)N1CCN(c2cccc3[nH]ccc23)CC1 |
| > 100 µM | O=C(Nc1ccccc1)N1CCN(c2ccc(Cl)c3[nH]ccc23)CC1 |
| 63 µM | O=C(NCCc1c[nH]c2ccccc12)Nc1ccc(OC(F)(F)F)cc1 |
| > 100 µM | CNC(=O)c1ccc(NC(=O)N2CCN(c3cccc4[nH]ccc34)CC2)cc1 |
| 46 µM | O=C(Nc1ccccc1)N1CCN(c2cc(Cl)cc3[nH]ccc23)CC1 |
| > 100 µM | O=C(Nc1c(Cl)cccc1Cl)N1CCN(c2cccc3[nH]ccc23)CC1 |
| 85 µM | O=C(Nc1ccccc1)N1CCN(c2cccc3[nH]ccc23)CC1 |
| > 100 µM | O=C(Nc1ccccn1)N1CCN(c2cccc3[nH]ccc23)CC1 |
| > 100 µM | O=C(Nc1ccc2ncccc2c1)N1CCN(c2cccc3[nH]ccc23)CC1 |
| 14 µM | O=C(Nc1cccc(C(F)(F)F)c1)N1CCN(c2cccc3[nH]ccc23)CC1 |
| > 100 µM | Cc1ccc(NC(=O)N2CCN(c3cccc4[nH]ccc34)CC2)cc1 |
| > 100 µM | O=C(Nc1ccccc1C(F)(F)F)N1CCN(c2cccc3[nH]ccc23)CC1 |
| > 100 µM | O=C(Nc1cccnc1)N1CCN(c2cccc3[nH]ccc23)CC1 |

| IC50 | Structure (SMILES) |
| --- | --- |
| > 100 µM | O=C(Nc1cccc(Cl)c1Cl)N1CCN(c2cccc3[nH]ccc23)CC1 |
| > 100 µM | Cc1ccc(C)c(NC(=O)N2CCN(c3cccc4[nH]ccc34)CC2)c1 |
| 62 µM | O=C(NCCc1c[nH]c2ccccc12)Nc1cccc(C(F)(F)F)c1 |
| > 100 µM | Cc1ccc(NC(=O)N2CCN(c3cccc4[nH]ccc34)CC2)cc1C |
| > 100 µM | Cc1ccc(NC(=O)N2CCN(c3cccc4[nH]ccc34)CC2)c(C)c1 |
| > 100 µM | O=C(CCC(=O)Nc1c[nH]c2ccccc12)Nc1ccccc1 |
| 76 µM | O=C(Nc1ccc2scnc2c1)N1CCN(c2cccc3[nH]ccc23)CC1 |
| 8.2 µM | O=C(Nc1ccc(Cl)cc1)N1CCN(c2cccc3[nH]ccc23)CC1 |
| > 100 µM | COc1ccc(NC(=O)N2CCN(c3cccc4[nH]ccc34)CC2)cc1OC |
| > 100 µM | N#Cc1cccc(NC(=O)N2CCN(c3cccc4[nH]ccc34)CC2)c1 |
| 34 µM | O=C(NCCc1c[nH]c2ccccc12)Nc1ccccc1-c1ccccc1 |
| > 100 µM | O=C(NCc1ccccc1)N1CCN(c2cccc3[nH]ccc23)CC1 |
| > 100 µM | Cc1ccc2[nH]ccc2c1N1CCN(C(=O)Nc2ccccc2)CC1 |
| 28 µM | O=C(NCCc1c[nH]c2ccccc12)Nc1cccc(Br)c1 |
| > 100 µM | O=C(Nc1cccc2ncsc12)N1CCN(c2cccc3[nH]ccc23)CC1 |
| 36 µM | O=C(NCCc1c[nH]c2ccccc12)Nc1ccc(Cl)cc1 |
| > 100 µM | Cc1cc(N2CCN(C(=O)Nc3ccccc3)CC2)c2cc[nH]c2c1 |
| > 100 µM | O=C(Nc1cc(Cl)ccc1Cl)N1CCN(c2cccc3[nH]ccc23)CC1 |
| 41 µM | Cc1ccc(N2CCN(C(=O)Nc3ccccc3)CC2)c2cc[nH]c12 |
| > 100 µM | Cc1cccc(NC(=O)N2CCN(c3cccc4[nH]ccc34)CC2)c1 |
| 52 µM | O=C(Nc1cccc(Cl)c1)N1CCN(c2cccc3[nH]ccc23)CC1 |
| > 100 µM | O=C(Cc1ccccc1)N1CCN(c2cccc3[nH]ccc23)CC1 |
| > 100 µM | O=C(Nc1ccc(Cc2ccccc2)cc1)N1CCN(c2cccc3[nH]ccc23)CC1 |
| > 100 µM | COc1ccccc1NC(=O)N1CCN(c2cccc3[nH]ccc23)CC1 |
| > 100 µM | COc1cccc(NC(=O)N2CCN(c3cccc4[nH]ccc34)CC2)c1 |
| > 100 µM | O=C(Nc1ccccc1)N1CCN(c2cccc3[nH]ncc23)CC1 |
| > 100 µM | Cc1ccccc1NC(=O)N1CCN(c2cccc3[nH]ccc23)CC1 |

Test system: not listed separately
Test: Half life in CD-1 mouse at 20 mg/kg administered via oral gavage by LC-MS/MS analysis
Format: ADME, organism-based
Conditions: in vivo
Outline: (§1)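 Female CD1 mice, 9 weeks old, oral gavage at 20 mg/kg (5 mL/kg). Fasted overnight, with food returned after the 4-h bleed. Blood sampled retro-orbitally at 0.5, 1, 4, 8 and 24 h, n = 3 per time point. Plasma separated by centrifugation and frozen at -80 °C. Drug level quantified by LC/MS/MS from analyte peak area.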

| half-life | Structure (SMILES) |
| --- | --- |
| 42 min | O=C(Nc1ccccc1)N1CCN(c2cccc3[nH]ccc23)CC1 |

Test system: not listed separately
Test: Cmax in CD-1 mouse at 20 mg/kg administered via oral gavage by LC-MS/MS analysis
Format: ADME, organism-based
Design: dose 20 mg/kg, route oral
Conditions: in vivo
Outline: as §1

| Cmax | Structure (SMILES) |
| --- | --- |
| 4130 ng/mL | O=C(Nc1ccccc1)N1CCN(c2cccc3[nH]ccc23)CC1 |

Test system: not listed separately
Test: Stability in mouse plasma assessed as parent compound remaining after 4 hrs
Format: ADME, cell-free
Conditions: read-out: Stability

| remaining at 4 h | Structure (SMILES) |
| --- | --- |
| > 95% | O=C(Nc1ccccc1)N1CCN(c2cccc3[nH]ccc23)CC1 |

Test system: Mus musculus
Test: AUC (0 to 24 hrs) in CD-1 mouse at 20 mg/kg administered via oral gavage by LC-MS/MS analysis
Format: ADME, organism-based
Design: time < 24 hr, dose 20 mg/kg, route oral
Conditions: in vivo
Outline: as §1

| AUC | Structure (SMILES) |
| --- | --- |
| 11734 ng·h/mL | O=C(Nc1ccccc1)N1CCN(c2cccc3[nH]ccc23)CC1 |

Target: T1, Aspartate aminotransferase, cytoplasmic
Test: Inhibition of GOT1 (unknown origin) using aspartate and alpha-ketoglutarate as substrate after 20 mins by GLOX enzyme-coupled fluorescence assay
Conditions: not given
Outline: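 GOT1 (~1 nM, set per purification for a 20 min linear reaction) with aspartate 4 mM and alpha-ketoglutarate 0.5 mM (KM levels). Glutamate is turned over by GLOX (80 nM), and the H2O2 drives HRP (0.05 U/mL) oxidation of Amplex Red (15 µg/mL). Buffer: 100 mM HEPES, 100 mM KCl. Run 20 min at 37 °C; resorufin fluorescence read at 530/550 nm.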

| inhibition | Structure (SMILES) |
| --- | --- |
| Active | O=C(Nc1ccccc1)N1CCN(c2cccc3[nH]ccc23)CC1 |

— ChEMBL document CHEMBL4229399, “Discovery and optimization of aspartate aminotransferase 1 inhibitors to target redox balance in pancreatic ductal adenocarcinoma” (Bioorg Med Chem Lett, 2018)
